For experiment [1], the system named is Mycobacterium tuberculosis. In words: Antimicrobial activity against Mycobacterium tuberculosis H37Rv after 7 days by MABA. The class given is functional. Particulars: 168 h. The gist of the method:
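Strain H37Rv or clinical isolates grown to late log phase in 7H9-ADC-TG, washed, resuspended in PBS, filtered (8 µm) and frozen. On day 7 Tween 80 and alamar blue added, read 16–24 h later (ex 530/em 590). MIC = lowest concentration giving ≥90% fluorescence reduction versus bacterium-only controls.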

Experiment [2] relates to Mycobacterium tuberculosis. In words: Antimicrobial activity against Mycobacterium tuberculosis H37Rv infected in BALB/C mouse assessed as bacterial burden in mouse lung at 25 mg/kg, po administered via gavage treated 5 times per week for 3 weeks starting from day 10 post infection (reference value: 7.102 +/- 0.152 log10CFU). The class given is functional.

In brackets after ≈: the same amount, converted by molar mass.

By MIC90 is commonly meant the lowest concentration that inhibits either 90% of growth or 90% of the strains tested, depending on the study. Read a high MIC90 as lower susceptibility.

Take `NNC(=O)c1ccncc1` [ISONIAZID]: in experiment [1], the MIC90 amounted to 0.035 µg/mL (≈ 0.255 µM). The Activity in experiment [2] was 1.929 log10CFU.
